{"data": "Experimental data pooled from the literature", "cell line": "NCI-H1975", "read-out": "cell growth or viability", "note": "Lines come from different studies, so protocols differ."}
{"SMILES": "C#Cc1cccc(Nc2ncnc3cc(OCCOC)c(OCCOC)cc23)c1", "technique": "MTT", "time": "72 h", "quantity": "IC50", "result": "5.72 µM"}
{"SMILES": "COc1cccc(NC(=O)Nc2nc3cc(-c4ccc5ncn(CCN(C)C)c(=O)c5c4)ccc3s2)c1", "technique": "MTT", "time": "72 h", "quantity": "IC50", "result": "> 20 µM"}
{"SMILES": "COc1ccc2/c(=N/c3ccccc3NC(=O)[C@H](C)N)cc(-c3ccc4c(c3)OCCO4)oc2c1", "technique": "CCK-8", "concentration": "1 µM", "quantity": "inhibition", "result": "5.17%"}
{"SMILES": "COc1ccc(NC(=O)Nc2nc3cc(-c4ccc5ncn(CCN(C)C)c(=O)c5c4)ccc3s2)cc1", "technique": "MTT", "time": "72 h", "quantity": "IC50", "result": "> 20 µM"}
{"SMILES": "CCCn1cnc2ccc(-c3ccc(NC(=O)CC4CC4)nc3)cc2c1=O", "technique": "CCK-8", "time": "72 h", "quantity": "IC50", "result": "3.48 µM"}
{"SMILES": "CC(C)(C)[C@H](N)C(=O)Nc1ccccc1/N=c1\\cc(-c2ccc3c(c2)OCCO3)oc2cc(F)ccc12", "technique": "CCK-8", "concentration": "1 µM", "quantity": "inhibition", "result": "-7.44%"}
{"SMILES": "CCCCC(=O)Nc1ccc(-c2ccc3ncn(CC4CCC4)c(=O)c3c2)cn1", "technique": "CCK-8", "time": "72 h", "quantity": "IC50", "result": "1.4 µM"}
{"SMILES": "Cc1ccc(NC(=O)Nc2nc3cc(-c4ccc5ncn(Cc6ccccc6)c(=O)c5c4)ccc3s2)cc1", "technique": "MTT", "time": "72 h", "quantity": "IC50", "result": "> 20 µM"}
{"SMILES": "CCCn1cnc2ccc(-c3ccc(NC(=O)c4ccccc4)nc3)cc2c1=O", "technique": "CCK-8", "time": "72 h", "quantity": "IC50", "result": "0.095 µM"}
{"SMILES": "N[C@@H](CO)C(=O)Nc1ccccc1/N=c1\\cc(-c2ccc3c(c2)OCO3)oc2ccccc12", "technique": "CCK-8", "concentration": "1 µM", "quantity": "inhibition", "result": "-1.95%"}
